Experimental data taken from ChEMBL document CHEMBL3045565, “Microwave synthesis, characterization and bio-efficacy evaluation of novel chalcone based 6-carbethoxy-2-cyclohexen-1-one and 2H-indazol-3-ol derivatives” (Eur J Med Chem, 2013).
≈ marks a conversion by molar mass, not a printed value.

Assays:
Format in all cases: functional
[1] = test system: Radical scavenging activity; test: Antioxidant activity assessed as DPPH free radical scavenging activity at 300 ug/mL after 20 min by UV-Vis spectrophotometric analysis
Summary of the method: (§1)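 DPPH radical scavenging: samples were held at room temperature for 20 min in the dark, and absorbance was read at 517 nm. The control contained DMSO without compound, and methanol was used for baseline correction. Scavenging percentage was calculated from the absorbances.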

Staphylococcus aureus = test: Antibacterial activity against Staphylococcus aureus MTCC 3160 assessed as growth inhibition at 100 ug/disk after 24 hr by disk diffusion method; details: MTCC 3160, 24 h, read-out: DIZ
Summary of the method: (§2)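 Disk diffusion on nutrient agar. Strains kept on NA slants at 37 °C and subcultured in nutrient broth before testing. A log-phase culture was spread on solidified medium, and sterile disks were loaded with compound from DMSO stock. DMSO served as control, with commercial antibiotics for reference. Plates ran 24 h at 37 °C, and inhibition zones (mm) were read in quadruplicate.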

[2] = test system: Radical scavenging activity; test: Antioxidant activity assessed as DPPH free radical scavenging activity after 20 min by UV-Vis spectrophotometric analysis; set-up: concentration or dose not given beside the values; summary of the method: as §1
Xanthomonas oryzae = test: Antibacterial activity against Xanthomonas oryzae ITCC B-47 assessed as as growth inhibition at 100 ug/disk after 24 hr by disk diffusion method; details: ITCC B-47, 24 h, read-out: DIZ
Athelia rolfsii = test: Antifungal activity against Athelia rolfsii ITCC 6181 by food poisoning method; details: Agroathelia rolfsii
Summary of the method: (§3)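 Poisoned food technique on PDA at several concentrations. A 5 mm mycelial plug from the growing edge of a 2-week-old colony was placed inoculum-side down at the plate centre. Plates incubated at 27 °C until control growth was nearly complete. Colony diameter measured, percent inhibition calculated against control, LC50 derived. Four replicates per treatment.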

[3] = test system: Radical scavenging activity; test: Antioxidant activity assessed as DPPH free radical scavenging activity at 100 ug/mL after 20 min by UV-Vis spectrophotometric analysis; summary of the method: as §1
Klebsiella pneumoniae = test: Antibacterial activity against Klebsiella pneumoniae MTCC 7028 assessed as growth inhibition at 100 ug/disk after 24 hr by disk diffusion method; details: MTCC 7028, 24 h, read-out: DIZ; summary of the method: as §2
[4] = test system: Radical scavenging activity; test: Antioxidant activity assessed as DPPH free radical scavenging activity at 400 ug/mL after 20 min by UV-Vis spectrophotometric analysis; summary of the method: as §1
[5] = test system: Radical scavenging activity; test: Antioxidant activity assessed as DPPH free radical scavenging activity at 10 ug/mL after 20 min by UV-Vis spectrophotometric analysis; summary of the method: as §1
Pseudomonas aeruginosa = test: Antibacterial activity against Pseudomonas aeruginosa MTCC 2581 assessed as growth inhibition at 100 ug/disk after 24 hr by disk diffusion method; details: MTCC 2581, 24 h, read-out: DIZ; summary of the method: as §2
[6] = test system: Radical scavenging activity; test: Antioxidant activity assessed as DPPH free radical scavenging activity at 40 ug/mL after 20 min by UV-Vis spectrophotometric analysis; summary of the method: as §1
[7] = test system: Radical scavenging activity; test: Antioxidant activity assessed as DPPH free radical scavenging activity at 60 ug/mL after 20 min by UV-Vis spectrophotometric analysis; summary of the method: as §1
Rhizoctonia solani = test: Antifungal activity against Rhizoctonia solani ITCC 5563 by food poisoning method; summary of the method: as §3
[8] = test system: Radical scavenging activity; test: Antioxidant activity assessed as DPPH free radical scavenging activity at 500 ug/mL after 20 min by UV-Vis spectrophotometric analysis; summary of the method: as §1
Dickeya chrysanthemi = test: Antibacterial activity against Erwinia chrysanthemi ITCC B-40 assessed as as growth inhibition at 100 ug/disk after 24 hr by disk diffusion method; details: ITCC B-40, 24 h, read-out: DIZ; summary of the method: as §2
[9] = test system: Radical scavenging activity; test: Antioxidant activity assessed as DPPH free radical scavenging activity at 20 ug/mL after 20 min by UV-Vis spectrophotometric analysis; summary of the method: as §1
[10] = test system: Radical scavenging activity; test: Antioxidant activity assessed as DPPH free radical scavenging activity at 200 ug/mL after 20 min by UV-Vis spectrophotometric analysis; summary of the method: as §1
Bacillus pumilus = test: Antibacterial activity against Bacillus pumilus MTCC 2466 assessed as growth inhibition at 100 ug/disk after 24 hr by disk diffusion method; details: MTCC 2466, 24 h, read-out: DIZ; summary of the method: as §2
[11] = test system: Radical scavenging activity; test: Antioxidant activity assessed as DPPH free radical scavenging activity at 80 ug/mL after 20 min by UV-Vis spectrophotometric analysis; summary of the method: as §1
Bacillus thuringiensis = test: Antibacterial activity against Bacillus thuringiensis MTCC 6941 assessed as growth inhibition at 100 ug/disk after 24 hr by disk diffusion method; details: MTCC 6941, 24 h, read-out: DIZ; summary of the method: as §2

Row | Structure (SMILES) | Activity [1] | zone of inhibition at 100 µg/disc (Staphylococcus aureus) | Activity [2] | IC50 [2] | zone of inhibition at 100 µg/disc (Xanthomonas oryzae) | LC50 (Athelia rolfsii) | Activity [3] | zone of inhibition at 100 µg/disc (Klebsiella pneumoniae) | Activity [4] | Activity [5] | zone of inhibition at 100 µg/disc (Pseudomonas aeruginosa) | Activity [6] | Activity [7] | LC50 (Rhizoctonia solani) | Activity [8] | zone of inhibition at 100 µg/disc (Dickeya chrysanthemi) | Activity [9] | Activity [10] | zone of inhibition at 100 µg/disc (Bacillus pumilus) | Activity [11] | further results
1 | COc1ccc(C2CC(c3ccccc3)=Cc3n[nH]c(O)c32)cc1 (stereo unspecified) | 89.7% | 0 mm | 50.2% | 29.62 µg/mL (≈ 93 µM) | 0 mm | 713 µg/mL (≈ 2240 µM) | 89% | 0 mm | 88.9% | 16.8% | 0 mm | 50.3% | 79.7% | 718 µg/mL (≈ 2260 µM) | 90.2% | 0 mm | 30.6% | 91.8% | 0 mm | 88.4% | zone of inhibition at 100 µg/disc (Bacillus thuringiensis): 0 mm
2 | COc1ccc(C2CC(c3ccc(C)cc3)=Cc3n[nH]c(O)c32)cc1OC (stereo unspecified) | 91.6% | 0 mm | 62.6% | 33.12 µg/mL (≈ 91.4 µM) | 0 mm | 939 µg/mL (≈ 2590 µM) | 81.8% | 0 mm | 91.7% | 15% | 0 mm | 62.6% | 78.5% | 861 µg/mL (≈ 2380 µM) | 91% | 0 mm | 25.9% | 91.4% | 0 mm | 80.3% | zone of inhibition at 100 µg/disc (Bacillus thuringiensis): 0 mm
3 | COc1ccc(C2=Cc3n[nH]c(O)c3C(c3ccc(OC)c(OC)c3)C2)cc1 (stereo unspecified) | 90.4% | 0 mm | 65.3% | 23.94 µg/mL (≈ 63.3 µM) | 0 mm | 1240 µg/mL (≈ 3280 µM) | 91.4% | 0 mm | 90.5% | 17.7% | 0 mm | 65.3% | 85.8% | 1030 µg/mL (≈ 2730 µM) | 90.8% | 0 mm | 29.2% | 92.1% | 0 mm | 90% | zone of inhibition at 100 µg/disc (Bacillus thuringiensis): 0 mm
4 | COc1ccc(C2CC(c3ccc(Cl)cc3)=Cc3n[nH]c(O)c32)cc1 (stereo unspecified) | 89.7% | 0 mm | 43.2% | 42.34 µg/mL (≈ 120 µM) | 0 mm | 941 µg/mL (≈ 2670 µM) | 89.9% | 0 mm | 89.8% | 13.9% | 0 mm | 43.2% | 68.7% | 587 µg/mL (≈ 1660 µM) | 90% | 0 mm | 21.7% | 91.2% | 0 mm | 86.4% | zone of inhibition at 100 µg/disc (Bacillus thuringiensis): 0 mm
5 | O=[N+]([O-])c1ccc(C2=Cc3n[nH]c(O)c3C(c3ccc4c(c3)OCO4)C2)cc1 (stereo unspecified) | 87.9% | 0 mm | 19.8% | 95.82 µg/mL (≈ 254 µM) | 0 mm | 963 µg/mL (≈ 2550 µM) | 50.7% | 0 mm | 87.3% | 5.3% | 0 mm | 19.8% | 38.4% | 931 µg/mL (≈ 2470 µM) | 87.3% | 0 mm | 5.8% | 83.4% | 0 mm | 44.5% | zone of inhibition at 100 µg/disc (Bacillus thuringiensis): 0 mm
6 | COc1ccc(C2CC(c3ccc4c(c3)OCO4)=Cc3n[nH]c(O)c32)cc1 (stereo unspecified) | 89.8% | 0 mm | 56.1% | 25.2 µg/mL (≈ 69.5 µM) | 0 mm | 897 µg/mL (≈ 2480 µM) | 90.7% | 0 mm | 89.9% | 19% | 0 mm | 56.1% | 84.2% | 643 µg/mL (≈ 1770 µM) | 90.1% | 0 mm | 30.4% | 91.9% | 0 mm | 89.5% | zone of inhibition at 100 µg/disc (Bacillus thuringiensis): 0 mm
7 | COc1ccc(C2CC(c3ccc(Cl)c(Cl)c3)=Cc3n[nH]c(O)c32)cc1 (stereo unspecified) | 90.7% | 0 mm | 48.5% | 40.98 µg/mL (≈ 106 µM) | 0 mm | 1030 µg/mL (≈ 2660 µM) | 91.1% | 0 mm | 91.3% | 17.6% | 0 mm | 48.6% | 86.1% | 776 µg/mL (≈ 2000 µM) | 91.3% | 0 mm | 31% | 91.5% | 0 mm | 90.4% | zone of inhibition at 100 µg/disc (Bacillus thuringiensis): 0 mm
8 | COc1ccc(C2CC(c3ccccc3)=Cc3n[nH]c(O)c32)cc1OC (stereo unspecified) | 91.9% | 0 mm | 69.9% | 21.98 µg/mL (≈ 63.1 µM) | 0 mm | 817 µg/mL (≈ 2340 µM) | 91.8% | 0 mm | 90.5% | 18.1% | 5 mm | 69.9% | 87.6% | 696 µg/mL (≈ 2000 µM) | 90.8% | 0 mm | 30.2% | 91.9% | 0 mm | 90.9% | zone of inhibition at 100 µg/disc (Bacillus thuringiensis): 0 mm
9 | Cc1ccc(C2CC(c3ccccc3)=Cc3n[nH]c(O)c32)cc1 (stereo unspecified) | 81.8% | 5 mm | 18.2% | 106.62 µg/mL (≈ 353 µM) | 0 mm | 922 µg/mL (≈ 3050 µM) | 41.2% | 0 mm | 85.7% | 9.2% | 10 mm | 18.2% | 35.1% | 745 µg/mL (≈ 2460 µM) | 85.7% | 0 mm | 14.5% | 69.9% | 0 mm | 36.4% | zone of inhibition at 100 µg/disc (Bacillus thuringiensis): 0 mm
10 | COc1cc(C2CC(c3ccccc3)=Cc3n[nH]c(O)c32)cc(OC)c1OC (stereo unspecified) | 91.2% | 0 mm | 67.1% | 22.28 µg/mL (≈ 58.9 µM) | 0 mm | 1020 µg/mL (≈ 2710 µM) | 91.8% | 0 mm | 90.5% | 18.1% | 0 mm | 67.1% | 86.4% | 917 µg/mL (≈ 2420 µM) | 90.8% | 0 mm | 31.5% | 92.3% | 0 mm | 90.7% | zone of inhibition at 100 µg/disc (Bacillus thuringiensis): 0 mm
11 | COc1cc(C2CC(c3ccc(C)cc3)=Cc3n[nH]c(O)c32)cc(OC)c1OC (stereo unspecified) | 90.2% | 0 mm | 56.9% | 29.7 µg/mL (≈ 75.7 µM) | 0 mm | 1170 µg/mL (≈ 2990 µM) | 90.8% | 0 mm | 90.3% | 15% | 0 mm | 56.9% | 79.3% | 738 µg/mL (≈ 1880 µM) | 90.6% | 0 mm | 26.4% | 91.8% | 0 mm | 89.9% | zone of inhibition at 100 µg/disc (Bacillus thuringiensis): 0 mm
